Laboratory results as given in ChEMBL document CHEMBL4334446, “Evaluating the effects of fluorine on biological properties and metabolic stability of some antitubulin 3-substituted 7-phenyl-pyrroloquinolinones” (Eur J Med Chem, 2019).
Activity calls are given as the source filed them. No cut-off for these calls is given here.

Assays:
MDA-MB-468 = assay: Growth inhibition of human MDA-MB-468 cells incubated for 72 hrs by MTT assay; type: functional; conditions: MDA-MB-468, 72 h
A2058 [1] = assay: Growth inhibition of human A2058 cells incubated for 72 hrs by MTT assay; type: functional; conditions: A2058, 72 h
A-375 [2] = assay: Induction of cell cycle arrest in human A375 cells assessed as accumulation of cells at G2/M phase at 50 to 100 nM incubated for 24 hrs by PI staining based flow cytometric analysis; type: functional
Summary of the method: (§1)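 A375 and A2058 melanoma cells were treated 24 h. Cells were fixed in ice-cold 70% ethanol, then given lysis buffer with RNase A and 0.1% Triton X-100 and stained with PI. Phase distribution came from flow cytometric DNA histograms. Mean ± SEM of two independent experiments.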

A2058 [3] = assay: Induction of cell cycle arrest in human A2058 cells assessed as accumulation of cells at G2/M phase at 50 to 100 nM incubated for 24 hrs by PI staining based flow cytometric analysis; type: functional; summary of the method: as §1
A-375 [4] = assay: Induction of cell cycle arrest in human A375 cells assessed as reduction in cell population at S phase at 50 to 100 nM incubated for 24 hrs by PI staining based flow cytometric analysis; type: functional; summary of the method: as §1
A2058 [5] = assay: Induction of cell cycle arrest in human A2058 cells assessed as reduction in cell population at S phase at 50 to 100 nM incubated for 24 hrs by PI staining based flow cytometric analysis; type: functional; summary of the method: as §1
HeLa [6] = assay: Cell cycle arrest in human HeLa cells assessed as proportion of mitotic cells at 50 nM incubated for 24 hrs by PI staining based flow cytometric assay (reference value: 1.5%); type: functional
HeLa [7] = assay: Increase in cyclin B1 protein expression level in human HeLa cells incubated for 24 to 48 hrs by western blot analysis; type: functional, cell-based
Summary of the method: (§2)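 HeLa cells were exposed for set times, including 24 and 48 h, then washed in cold PBS and lysed on ice for 30 min. Lysates were cleared at 15000 × g at 4 °C. 10 µg protein was run by SDS-PAGE and transferred to PVDF. Blots were probed 2 h at room temperature with primary antibodies, then peroxidase secondary antibodies, and detected by ECL. Membranes were reprobed for actin as loading control.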

HeLa [8] = assay: Induction of mitochondrial membrane depolarization in human HeLa cells at 10 to 100 nM measured at early apoptotic stage of cells by JC1 staining based flow cytometric analysis; type: functional, cell-based; conditions: TDE = time-dependent effect
Summary of the method: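 HeLa cells were treated 6, 12, 24 and 48 h with 10–100 nM. Cells were stained with JC-1, and the fraction with low mitochondrial potential was measured by flow cytometry. Mean ± SEM of three independent experiments.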

HeLa [9] = assay: Induction of ROS generation in human HeLa cells at 100 nM incubated for 12 to 24 hrs by H2DCFDA staining based flow cytometric analysis; type: functional, cell-based
Summary of the method: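 HeLa cells were treated 6, 12, 24 and 48 h, then stained with H2-DCFDA. ROS fluorescence was read by flow cytometry. Mean ± SEM of three independent experiments.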

HeLa [10] = assay: Induction of apoptosis in human HeLa cells assessed as decrease in Bcl2 protein expression at 10 to 100 nM incubated for 24 hrs by western blot analysis; type: functional, cell-based; summary of the method: as §2
B16-BL6 [11] = assay: Antitumour activity against mouse B16-BL6 cells allografted in C57BL/6 mouse assessed as reduction in tumor mass at 7.5 mg/kg, ip administrated every other day relative to control; type: functional
Summary of the method: (§3)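 Male C57BL/6 mice (six weeks old) got 2.5×10^5 BL6-B16 murine melanoma cells s.c. in the dorsolateral flank, in PBS. Once tumors were measurable (about 100 mm³), mice were randomized and given drug i.p. every other day in 50 µL DMSO. Vehicle (DMSO) group served as control. Tumor volume = (D × d²)/2; tumor weight taken at end. 5 animals per group, mean ± SEM.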

B16-BL6 [12] = assay: Antitumour activity against mouse B16-BL6 cells allografted in C57BL/6 mouse assessed as reduction in tumor mass at 3 mg/kg, ip administrated every other day relative to control; type: functional; summary of the method: as §3
[13] = Toxicity in C57BL/6 mouse allografted with mouse B16-BL6 cells assessed as change in body weight at 3 to 7.5 mg/kg, ip administrated every other day; type: organism-based; conditions: in vivo
Summary of the method: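 Male six-week-old C57BL/6 mice were given BL6-B16 murine melanoma cells subcutaneously in the dorsolateral flank in PBS. Once tumours reached about 100 mm³, mice were randomised and dosed intraperitoneally every other day with 3.0 or 7.5 mg/kg in DMSO, or vehicle alone. Body weight change was followed; 5 animals per group, mean ± SEM.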

[14] = Metabolic stability in human liver microsomes at 10 uM incubated for 60 mins in absence of NADPH by HPLC analysis; type: ADME, Microsome; conditions: 1 h
Summary of the method: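 Compound at 10 μM final was incubated at 37 °C with pooled mixed-gender HLMs (1 mg/mL) in 0.1 M KH₂PO₄ pH 7.4, NADPH omitted, for 0 or 60 min. Reaction was started by adding microsomes after 3-min equilibration and stopped with ice-cold acetonitrile. Supernatant was analysed by HPLC-fluorescence. Percent remaining at 60 min is relative to 0 min; mean ± SD, n = 3.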

[15] = Metabolic stability in human liver microsomes at 10 uM incubated for 60 mins in presence of NADPH by ESI-MS analysis; type: ADME, Microsome; conditions: 1 h

CCn1ccc2c3c(=O)cc(-c4ccccc4F)[nH]c3ccc21
GI50 (MDA-MB-468): 22.3 nM | GI50 (A2058 [1]): 4.8 nM | Activity (A-375 [2]): Active | Activity (A2058 [3]): Active | Activity (A-375 [4]): Active | Activity (A2058 [5]): Active | Activity (HeLa [6]): 10% | Activity (HeLa [7]): Dose-dependent effect | Activity (HeLa [8]): Tde | Activity (HeLa [9]): Active | Activity (HeLa [10]): Active | inhibition in vivo at 7.5 mg/kg (B16-BL6 [11]): 60% | inhibition in vivo at 3 mg/kg (B16-BL6 [12]): 28.6% | Activity [13]: Non-Toxic

CCn1ccc2c3c(=O)cc(-c4ccccc4)[nH]c3ccc21
Stability [14]: Stable | Drug metabolism [15]: Metabolite_Detected
